Fewer inactive variants are shown than the library holds.
B1: tRNA (parent)
chain: GUUCCGUUGGCGUAAUGGUAACGCGUCUCCCUCCUAAGGAGAAGACUGCGGGUUCGAGUCCCGUACGGAACG

Variants of: B1
Assay: yeast fitness relative to wild type (ratio to wild type); higher = fitter; tRNA-Arg(CCU), competitive growth, 37 C, YPD
How it was run: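 Variants of the tRNA-Arg(CCU) gene, chemically synthesised with a 3% per-site mutation rate at 69 sites, were placed at the native genomic locus in Saccharomyces cerevisiae. The pooled strains were competed in YPD at 37°C for 24 hours in six parallel replicates. Gene amplicons from the start population and from each end population were read by 100-nucleotide paired-end sequencing. Darwinian fitness relative to wild type came from changes in genotype frequencies; genotypes needed ≥ 100 starting reads, and estimates < 0.5 were set to 0.5.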
Variant C31A A43U has a yeast fitness of 0.94.
In the case of C31A G63C G68U, the yeast fitness is reported as ≤ 0.5.
With C31G A36C A42G G52A the yeast fitness was ≤ 0.5.
For C30U G44C G51A C61U, the yeast fitness was ≤ 0.5.
C31G A40U A45U C62A showed a yeast fitness of 0.591.
C31G A42G U47G showed a yeast fitness of 0.573.
For C30U C31U A36C, the yeast fitness was ≤ 0.5.
For C31A C34A A37C, the yeast fitness was 0.6.
C30U G51C gave a yeast fitness of 0.535.
C30U G51A gave a yeast fitness of 0.7.
For C30U U32G U64A G68C, the yeast fitness was ≤ 0.5.
Variant C30U U35A A42G C61U G63A has a yeast fitness of 0.519.
C31A U47C G67A gave a yeast fitness of 0.544.
In the case of C31A C46A A65U, the yeast fitness is reported as ≤ 0.5.
With C30U C31U C34A A70C the yeast fitness was ≤ 0.5.
C31A U35A A36U U47C C55U showed a yeast fitness of 0.518.
In the case of C31A G48C U54C C61A A70G, the yeast fitness is reported as ≤ 0.5.
In the case of C31G C34G, the yeast fitness is reported as 0.629.
C31A G38C showed a yeast fitness of 0.749.
C31G A36G A69C showed a yeast fitness of 0.622.
C30U G38C C61U showed a yeast fitness of 0.542.
Variant C30U C34U has a yeast fitness of 0.715.
Work on C30U C34A yielded a yeast fitness of 0.806.
With C31A G51C C60U G67A the yeast fitness was ≤ 0.5.
For C31G A36C, the yeast fitness was 0.555.
With C31G A36G the yeast fitness was 0.783.
In the case of C30U G56A G67C, the yeast fitness is reported as 0.603.
For C30U C33G C46G, the yeast fitness was ≤ 0.5.
In the case of C31G C34U A40C A69C, the yeast fitness is reported as ≤ 0.5.
Work on C30U C55G G58C yielded a yeast fitness of 0.526.
For C30U C46A G50A, the yeast fitness was 0.632.
Work on C31A G58C yielded a yeast fitness of 0.894.
With C31G C34U A42U A70C the yeast fitness was ≤ 0.5.
In the case of C31A U53C, the yeast fitness is reported as 0.571.
For C30U C31U C60G, the yeast fitness was ≤ 0.5.
With C31G C33G A70U the yeast fitness was ≤ 0.5.
C30U U32C gave a yeast fitness of 0.924.
With C30U G68A A69C the yeast fitness was 0.544.
With C30U G39A C61G C62G the yeast fitness was ≤ 0.5.
In the case of C30U C61G A70C, the yeast fitness is reported as ≤ 0.5.
For C31A C55A G67A, the yeast fitness was ≤ 0.5.
With C31A G56C A57G C62U the yeast fitness was ≤ 0.5.
For C30U C34G C46U C55U G67C, the yeast fitness was ≤ 0.5.
C30U G41C A70U gave a yeast fitness of 0.567.
With C30U C33A G63C U64C the yeast fitness was ≤ 0.5.
C30U U54A A70G showed a yeast fitness of 0.518.
C30U U54A A70U showed a yeast fitness of 0.572.
For C30U U32G A37G, the yeast fitness was ≤ 0.5.
For C31A C33G A36U, the yeast fitness was 0.676.
Work on C31G A45U C55U C62U yielded a yeast fitness of 0.564.
In the case of C31A A36G A57U, the yeast fitness is reported as 0.539.
With C31A A57G C61U the yeast fitness was ≤ 0.5.
For C30U C34G C46U, the yeast fitness was ≤ 0.5.
With C30U C46U the yeast fitness was 0.966.
C30U C46G gave a yeast fitness of 0.874.
C30U C46A gave a yeast fitness of 0.982.
In the case of C31A A36U, the yeast fitness is reported as 0.705.
For C30U C55G A69C, the yeast fitness was ≤ 0.5.
C31A G44A A57C C62A G68C showed a yeast fitness of 0.559.
Work on C31G A37U G48C yielded a yeast fitness of 0.528.
For C31G A42G A65U G67C, the yeast fitness was ≤ 0.5.
In the case of C31A G52C A57G, the yeast fitness is reported as ≤ 0.5.
For C31A U47C A69U, the yeast fitness was ≤ 0.5.
Variant C30U C31G A36C U54A has a yeast fitness of 0.674.
In the case of C31A G68C, the yeast fitness is reported as 0.648.
In the case of C31A G68A, the yeast fitness is reported as 0.694.
In the case of C30U G67A, the yeast fitness is reported as 0.921.
C30U G67C gave a yeast fitness of 0.864.
With C31G C34U C46U G56A G63A the yeast fitness was ≤ 0.5.
For C31G C33G C49U C60G C66A, the yeast fitness was ≤ 0.5.
In the case of C30U C31U A45C C49U U53G, the yeast fitness is reported as ≤ 0.5.
In the case of C31A G63A, the yeast fitness is reported as 0.676.
In the case of C31A G63C, the yeast fitness is reported as 0.62.
For C30U U59A, the yeast fitness was 0.828.
In the case of C30U U59C, the yeast fitness is reported as 0.824.
With C31A A37C G67A the yeast fitness was ≤ 0.5.
For C30U U35C A42C G48C, the yeast fitness was ≤ 0.5.
For C30U C61A, the yeast fitness was 0.648.
With C31G A37G the yeast fitness was 0.79.
In the case of C31G C34G A36G C66A, the yeast fitness is reported as ≤ 0.5.
Work on C30U C31G C66U yielded a yeast fitness of 0.512.
For C31G A40C, the yeast fitness was 0.718.
For C31G A40U, the yeast fitness was 0.998.
In the case of C31G A40G C46A U54C C55G, the yeast fitness is reported as ≤ 0.5.
With C31G A65U G67C the yeast fitness was 0.567.
C31G C33A C49U U54G A65U gave a yeast fitness of 0.597.
In the case of C30U U47C A65G, the yeast fitness is reported as ≤ 0.5.
C31A A40C C62U gave a yeast fitness of 0.532.
Work on C31A G44A A57C G68C yielded a yeast fitness of 0.753.
For C30U C34U G51C C55U, the yeast fitness was ≤ 0.5.
C31A A43C C62U gave a yeast fitness of 0.998.
Variant C30U U47C has a yeast fitness of 0.835.
In the case of C30U G50A G68A, the yeast fitness is reported as ≤ 0.5.
Work on C30U G38C A40G yielded a yeast fitness of 0.569.
For C31G C33U A42G U64C A65G, the yeast fitness was ≤ 0.5.
Variant C31A A70G has a yeast fitness of 0.811.
With C31A A70U the yeast fitness was 0.927.
C31A A70C showed a yeast fitness of 0.783.
In the case of C31A G38A C46U, the yeast fitness is reported as ≤ 0.5.
With C31A G39A C46U the yeast fitness was ≤ 0.5.
For C31A A57U A69U, the yeast fitness was ≤ 0.5.
For C30U G52A G68C, the yeast fitness was ≤ 0.5.
In the case of C31G C46U C49U G56C, the yeast fitness is reported as ≤ 0.5.
With C31G A37C G50A A65C the yeast fitness was ≤ 0.5.
For C31G C49U G50C A69U, the yeast fitness was ≤ 0.5.
In the case of C31A C33G A42C G48A U54A A69C, the yeast fitness is reported as ≤ 0.5.
With C31A A57G G68A the yeast fitness was ≤ 0.5.
In the case of C31A C62G G68C, the yeast fitness is reported as ≤ 0.5.
For C31A, the yeast fitness was 0.848.
For C31G, the yeast fitness was 0.939.
In the case of C31A G52C, the yeast fitness is reported as ≤ 0.5.
For C31G C55A, the yeast fitness was 0.605.
For C31G C33U A37C A65U, the yeast fitness was 0.538.
With C30U G68A A70U the yeast fitness was 0.577.
With C30U C33U A43G the yeast fitness was 0.569.
Work on C31G A45G A65G yielded a yeast fitness of 0.628.
In the case of C30U G44C A65U, the yeast fitness is reported as ≤ 0.5.
C31G A36U C46U A65C showed a yeast fitness of 0.74.
With C31G A37G U54A the yeast fitness was 0.681.
In the case of C31A C34G A43C U47C C61U, the yeast fitness is reported as ≤ 0.5.
C31A C46G gave a yeast fitness of 0.852.
For C31A C46A, the yeast fitness was 0.853.
C31A C49U C61U showed a yeast fitness of 0.663.
In the case of C31G A45C C49A A70G, the yeast fitness is reported as ≤ 0.5.
With C30U U47A A57G G67C the yeast fitness was ≤ 0.5.
In the case of C31A A37U G63A G67C, the yeast fitness is reported as ≤ 0.5.
In the case of C31A G44A, the yeast fitness is reported as 0.792.
With C30U G52A U54C the yeast fitness was ≤ 0.5.
For C30U U54C, the yeast fitness was 0.805.
C31A A42G A43G G68C gave a yeast fitness of 0.52.
In the case of C30U G58A C61G, the yeast fitness is reported as ≤ 0.5.
For C31G A36C C46G G51C, the yeast fitness was 0.597.
For C31G C34U G67U, the yeast fitness was ≤ 0.5.
Work on C30U C46A G68C yielded a yeast fitness of 0.704.
For C31G A36C C62G, the yeast fitness was ≤ 0.5.
For C31A G39A A43C U53A C66A, the yeast fitness was ≤ 0.5.
In the case of C31A G48A A69C, the yeast fitness is reported as 0.678.
In the case of C30U C33G A69C, the yeast fitness is reported as 0.546.
In the case of C31A C66U, the yeast fitness is reported as 0.788.
In the case of C31G A69G, the yeast fitness is reported as 1.02.
Variant C31A C60A has a yeast fitness of 0.629.
For C30U C34G A57G, the yeast fitness was 0.569.
C31G C49U showed a yeast fitness of 0.92.
For C31G C49A, the yeast fitness was 0.734.
In the case of C31G A40G A45C U53A A70U, the yeast fitness is reported as ≤ 0.5.
Variant C31A A40C has a yeast fitness of 0.775.
With C31G A57C C61U the yeast fitness was ≤ 0.5.
In the case of C30U U54C A57C A70C, the yeast fitness is reported as ≤ 0.5.
In the case of C31A C33A C55G A57U C66U G67A, the yeast fitness is reported as ≤ 0.5.
For C30U C46A C61A G68A, the yeast fitness was ≤ 0.5.
C31A A45C C62U G63A U64A gave a yeast fitness of 0.521.
For C30U U35C A43C G67U, the yeast fitness was ≤ 0.5.
Variant C31A C62A A70C has a yeast fitness of 0.548.
C31G A45U showed a yeast fitness of 0.987.
For C31G A45C, the yeast fitness was 0.864.
For C30U C61U G63C, the yeast fitness was ≤ 0.5.
With C31G C33U U54G C55A the yeast fitness was ≤ 0.5.
In the case of C31G C46G C61G, the yeast fitness is reported as ≤ 0.5.
For C31A A42C C46G G67A, the yeast fitness was 0.625.
With C31A C61G G63A the yeast fitness was ≤ 0.5.
With C31G C49G C62U G67C the yeast fitness was ≤ 0.5.
In the case of C31G A42U G58C, the yeast fitness is reported as 0.538.
C31G C33G C34U G68A showed a yeast fitness of 0.603.
For C31G C34U G56A G58C, the yeast fitness was ≤ 0.5.
C31A C46U A70C gave a yeast fitness of 0.62.
In the case of C30U C60G G67A, the yeast fitness is reported as ≤ 0.5.
For C30U G51C G58A, the yeast fitness was ≤ 0.5.
